In brackets after ≈: the same amount, converted by molar mass.
Legend:
Citrobacter freundii [1] = assay: Synergistic antibacterial activity against carbapenem-resistant Citrobacter freundii isolate 05 harboring SHV-12 assessed as fractional inhibitory concentration index in presence of meropenem by CLSI protocol based assay; assay type: functional
Summary of the method: (§1)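 FIC index from MICs of compound alone, meropenem alone, and the 1:1 (mass) compound–meropenem combination, read by eye after overnight incubation in a CLSI-based assay. FIC index = MICcombo/MICcpd + MICcombo/MICMem. FIC index ≤0.5 counted as synergy. At least triplicate assays. Clinical NDM-1 isolates for 17-39; E. coli TG1 carrying the IncX3 blaNDM-1 plasmid for 15.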

Morganella morganii [2] = assay: Growth inhibition of carbapenem-resistant Morganella morganii isolate 26 by CLSI protocol based assay; assay type: functional
Morganella morganii [3] = assay: Potentiation of meropenem-induced antibacterial activity against carbapenem-resistant Morganella morganii isolate 26 assessed as meropenem MIC by CLSI protocol based assay (reference value: 64 ug/ml); assay type: functional
Escherichia coli [4] = assay: Potentiation of meropenem-induced antibacterial activity against carbapenem-resistant Escherichia coli isolate 33 harboring CTX-M-15 assessed as meropenem MIC by CLSI protocol based assay (reference value: 64 ug/ml); assay type: functional
Citrobacter freundii [5] = assay: Potentiation of meropenem-induced antibacterial activity against carbapenem-resistant Citrobacter freundii isolate 17 harboring SHV-12 assessed as meropenem MIC by CLSI protocol based assay (reference value: 64 ug/ml); assay type: functional
Enterobacter cloacae [6] = assay: Potentiation of meropenem-induced antibacterial activity against carbapenem-resistant Enterobacter cloacae isolate 10 harboring CTX-M-14, TEM-1 and SHV-12 assessed as meropenem MIC by CLSI protocol based assay (reference value: 64 ug/ml); assay type: functional
Klebsiella pneumoniae [7] = assay: Synergistic antibacterial activity against carbapenem-resistant Klebsiella pneumoniae isolate 04 harboring CTX-M-14, VIM-1, TEM-1 and SHV-12 assessed as fractional inhibitory concentration index in presence of meropenem by CLSI protocol based assay; assay type: functional; summary of the method: as §1
Escherichia coli [8] = assay: Synergistic antibacterial activity against carbapenem-resistant Escherichia coli isolate 06 harboring CTX-M-14, CTX-M-3 and SHV-12 assessed as fractional inhibitory concentration index in presence of meropenem by CLSI protocol based assay; assay type: functional; summary of the method: as §1
Citrobacter freundii [9] = assay: Growth inhibition of carbapenem-resistant Citrobacter freundii isolate 35 harboring CTX-M-3, KPC-2 and SHV-12 by CLSI protocol based assay; assay type: functional
Enterobacter cloacae [10] = assay: Growth inhibition of carbapenem-resistant Enterobacter cloacae isolate 22 harboring CTX-M-14, TEM-1 and SHV-12 by CLSI protocol based assay; assay type: functional
Klebsiella pneumoniae [11] = assay: Potentiation of meropenem-induced antibacterial activity against carbapenem-resistant Klebsiella pneumoniae isolate 04 harboring CTX-M-14, VIM-1, TEM-1 and SHV-12 assessed as meropenem MIC by CLSI protocol based assay (Rvb >= 128 ug/ml); assay type: functional
Klebsiella oxytoca [12] = assay: Synergistic antibacterial activity against carbapenem-resistant Klebsiella oxytoca isolate 16 harboring SHV-12 assessed as fractional inhibitory concentration index in presence of meropenem by CLSI protocol based assay; assay type: functional; summary of the method: as §1
Citrobacter freundii [13] = assay: Synergistic antibacterial activity against carbapenem-resistant Citrobacter freundii isolate 35 harboring CTX-M-3, KPC-2 and SHV-12 assessed as fractional inhibitory concentration index in presence of meropenem by CLSI protocol based assay; assay type: functional
Enterobacter cloacae [14] = assay: Synergistic antibacterial activity against carbapenem-resistant Enterobacter cloacae isolate 28 harboring TEM-1 and SHV-12 assessed as fractional inhibitory concentration index in presence of meropenem by CLSI protocol based assay; assay type: functional; summary of the method: as §1
Enterobacter cloacae [15] = assay: Growth inhibition of carbapenem-resistant Enterobacter cloacae isolate 28 harboring TEM-1 and SHV-12 by CLSI protocol based assay; assay type: functional
Enterobacter cloacae [16] = assay: Growth inhibition of carbapenem-resistant Enterobacter cloacae isolate 19 harboring CTX-M-14 and KPC-2 by CLSI protocol based assay; assay type: functional
Citrobacter freundii [17] = assay: Synergistic antibacterial activity against carbapenem-resistant Citrobacter freundii isolate 17 harboring SHV-12 assessed as fractional inhibitory concentration index in presence of meropenem by CLSI protocol based assay; assay type: functional; summary of the method: as §1
Escherichia coli [18] = assay: Potentiation of meropenem-induced antibacterial activity against carbapenem-resistant Escherichia coli isolate 45 assessed as meropenem MIC by CLSI protocol based assay (Rvb >= 128 ug/ml); assay type: functional
Enterobacter cloacae [19] = assay: Potentiation of meropenem-induced antibacterial activity against carbapenem-resistant Enterobacter cloacae isolate 08 harboring CTX-M-14, TEM-1 and SHV-12 assessed as meropenem MIC by CLSI protocol based assay (reference value: 32 ug/ml); assay type: functional
Klebsiella oxytoca [20] = assay: Growth inhibition of carbapenem-resistant Klebsiella oxytoca isolate 03 harboring SHV-12 by CLSI protocol based assay; assay type: functional
[21] = Growth inhibition of Escherichia coli TG1 transformed with IncX3 plasmid expressing blaNDM-1 incubated for overnight by CLSI protocol based assay; conditions: 12 h
Enterobacter cloacae [22] = assay: Synergistic antibacterial activity against carbapenem-resistant Enterobacter cloacae isolate 07 harboring CTX-M-14, TEM-1 and SHV-12 assessed as fractional inhibitory concentration index in presence of meropenem by CLSI protocol based assay; assay type: functional; summary of the method: as §1
Morganella morganii [23] = assay: Synergistic antibacterial activity against carbapenem-resistant Morganella morganii isolate 26 assessed as fractional inhibitory concentration index in presence of meropenem by CLSI protocol based assay; assay type: functional; summary of the method: as §1
Klebsiella pneumoniae [24] = assay: Potentiation of meropenem-induced antibacterial activity against carbapenem-resistant Klebsiella pneumoniae isolate 14 harboring CTX-M-14, KPC-2 and SHV-12 assessed as meropenem MIC by CLSI protocol based assay (Rvb >= 128 ug/ml); assay type: functional
Enterobacter cloacae [25] = assay: Potentiation of meropenem-induced antibacterial activity against carbapenem-resistant Enterobacter cloacae isolate 18 harboring IMP-4 and TEM-1 assessed as meropenem MIC by CLSI protocol based assay (reference value: 32 ug/ml); assay type: functional
Enterobacter cloacae [26] = assay: Growth inhibition of carbapenem-resistant Enterobacter cloacae isolate 08 harboring CTX-M-14, TEM-1 and SHV-12 by CLSI protocol based assay; assay type: functional
Citrobacter freundii [27] = assay: Synergistic antibacterial activity against carbapenem-resistant Citrobacter freundii isolate 43 assessed as fractional inhibitory concentration index in presence of meropenem by CLSI protocol based assay; assay type: functional; summary of the method: as §1
Enterobacter cloacae [28] = assay: Potentiation of meropenem-induced antibacterial activity against carbapenem-resistant Enterobacter cloacae isolate 07 harboring CTX-M-14, TEM-1 and SHV-12 assessed as meropenem MIC by CLSI protocol based assay (reference value: 64 ug/ml); assay type: functional
Citrobacter freundii [29] = assay: Potentiation of meropenem-induced antibacterial activity against carbapenem-resistant Citrobacter freundii isolate 35 harboring CTX-M-3, KPC-2 and SHV-12 assessed as meropenem MIC by CLSI protocol based assay (Rvb >= 128 ug/ml); assay type: functional
Escherichia coli [30] = assay: Potentiation of meropenem-induced antibacterial activity against carbapenem-resistant Escherichia coli isolate 34 harboring CTX-M-15, TEM-1 and SHV-12 assessed as meropenem MIC by CLSI protocol based assay (reference value: 64 ug/ml); assay type: functional
Enterobacter cloacae [31] = assay: Potentiation of meropenem-induced antibacterial activity against carbapenem-resistant Enterobacter cloacae isolate 28 harboring TEM-1 and SHV-12 assessed as meropenem MIC by CLSI protocol based assay (reference value: 32 ug/ml); assay type: functional
Enterobacter cloacae [32] = assay: Synergistic antibacterial activity against carbapenem-resistant Enterobacter cloacae isolate 10 harboring CTX-M-14, TEM-1 and SHV-12 assessed as fractional inhibitory concentration index in presence of meropenem by CLSI protocol based assay; assay type: functional; summary of the method: as §1

SMILES | fractional inhibitory concentration index (FICI) (Citrobacter freundii [1]) | MIC (Morganella morganii [2]) [µg/mL] | MIC (Morganella morganii [3]) [µg/mL] | MIC (Escherichia coli [4]) [µg/mL] | MIC (Citrobacter freundii [5]) [µg/mL] | MIC (Enterobacter cloacae [6]) [µg/mL] | fractional inhibitory concentration index (FICI) (Klebsiella pneumoniae [7]) | fractional inhibitory concentration index (FICI) (Escherichia coli [8]) | MIC (Citrobacter freundii [9]) [µg/mL] | MIC (Enterobacter cloacae [10]) [µg/mL] | MIC (Klebsiella pneumoniae [11]) [µg/mL] | fractional inhibitory concentration index (FICI) (Klebsiella oxytoca [12]) | fractional inhibitory concentration index (FICI) (Citrobacter freundii [13]) | fractional inhibitory concentration index (FICI) (Enterobacter cloacae [14]) | MIC (Enterobacter cloacae [15]) [µg/mL] | MIC (Enterobacter cloacae [16]) [µg/mL] | fractional inhibitory concentration index (FICI) (Citrobacter freundii [17]) | MIC (Escherichia coli [18]) [µg/mL] | MIC (Enterobacter cloacae [19]) [µg/mL] | MIC (Klebsiella oxytoca [20]) [µg/mL] | also measured
CC(C)(C)OC(=O)NCCn1[se]c2ccccc2c1=O | 0.13 | ≥ 128 | 2 | 8 | 4 | 8 | 0.5 | 0.13 | ≥ 128 | ≥ 128 | 32 | 0.13 | 0.13 | 0.16 | ≥ 128 | ≥ 128 | 0.09 | 4 | 4 | ≥ 128 | MIC [21]: >= 128 ug ml-1; fractional inhibitory concentration index (FICI) (Enterobacter cloacae [22]): 0.19; fractional inhibitory concentration index (FICI) (Morganella morganii [23]): 0.05; MIC (Klebsiella pneumoniae [24]): 8 µg/mL; MIC (Enterobacter cloacae [25]): 16 µg/mL; MIC (Enterobacter cloacae [26]): ≥ 128 µg/mL; fractional inhibitory concentration index (FICI) (Citrobacter freundii [27]): 0.25; MIC (Enterobacter cloacae [28]): 8 µg/mL; MIC (Citrobacter freundii [29]): 8 µg/mL; MIC (Escherichia coli [30]): 4 µg/mL; MIC (Enterobacter cloacae [31]): 4 µg/mL; fractional inhibitory concentration index (FICI) (Enterobacter cloacae [32]): 0.19
O=c1c2ccccc2[se]n1-c1ccccc1 [EBSELEN] | 0.25 | ≥ 128 | 64 | 16 | 16 | 64 | 1 | 1 | ≥ 128 | ≥ 128 | 64 | 0.5 | 0.5 | 2.5 | ≥ 128 | ≥ 128 | 0.38 | 16 | 32 | ≥ 128 | MIC [21]: 64 µg/mL (≈ 233 µM); fractional inhibitory concentration index (FICI) (Enterobacter cloacae [22]): 0.38; fractional inhibitory concentration index (FICI) (Morganella morganii [23]): 1.5; MIC (Klebsiella pneumoniae [24]): ≥ 128 µg/mL; MIC (Enterobacter cloacae [25]): 64 µg/mL; MIC (Enterobacter cloacae [26]): ≥ 128 µg/mL; fractional inhibitory concentration index (FICI) (Citrobacter freundii [27]): 0.5; MIC (Enterobacter cloacae [28]): 16 µg/mL; MIC (Citrobacter freundii [29]): 32 µg/mL; MIC (Escherichia coli [30]): 16 µg/mL; MIC (Enterobacter cloacae [31]): 64 µg/mL; fractional inhibitory concentration index (FICI) (Enterobacter cloacae [32]): 1.5

— ChEMBL document CHEMBL4673212, “Investigation of synergistic antimicrobial effects of the drug combinations of meropenem and 1,2-benzisoselenazol-3(2H)-one derivatives on carbapenem-resistant Enterobacteriaceae producing NDM-1” (Eur J Med Chem, 2018)
